# Bioassay records as filed in PubChem BioAssay.
# 5HT1a antag – human 5-HT1a receptor antagonists, primary screen, cell-based, CHO, Ga15 NFAT-bla reporter. inhibition, % at 10 µM. actives 0.68% (n = 62,000). CHO 5-HT1a Ga15 NFAT-bla reporter, antagonist mode. AID 612, 2007;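 active = inhibition above the mean of all tested compounds plus 3 SD, cut at about 43% in these data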;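 also: receptor stimulated by 5-CT agonist at 100 nM near EC80; beta-lactamase reporter measured by ratiometric fluorescence of a cleavable substrate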
# HTR1E agonist – 5-HT1E receptor agonists, primary screen, cell-based, HTS; CHO 5-HT1E Ga15 NFAT-bla reporter, FRET; 0% DMSO wells, 100% control agonist wells; activation, % at 6 µM; actives 0.69% (n = 65,000); AID 574, 2007;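 active = activation above a set limit, the screen-wide mean activation plus 3 SD, cut at about 8.5% in these data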;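 also: 100% = positive control agonist at 1 µM giving full maximal response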
# 5HT1a ag – human 5-HT1a receptor agonists, primary screen, cell-based, CHO, Ga15 NFAT-bla reporter; 5-hydroxytryptamine receptor 1A (Homo sapiens), P08908; actives 0.56% (n = 65,000); activation, % at 10 µM; CHO 5-HT1a Ga15 NFAT-bla reporter, FRET ratio; 0% basal, 100% maximal reference agonist;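 active = activation above the screen-wide mean activation plus 3 SD, cut at about 19% in these data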;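 also: 0% = DMSO wells and 100% = 5-CT at EC100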
# S1P1 ag-PAM – S1P1 agonists and agonism potentiators, primary screen, cell-based, primary and confirmation screens, CRE-bla reporter; AID 449, 2006; S1P1 CRE-bla cells, forskolin, beta-lactamase FRET, potentiator mode; S1P1 agonist co-added at EC20, 2 nM; 100% = saturating reference agonist, 0% = basal; activation, % at 9.5 µM; actives 0.57% (n = 56,000); Sphingosine 1-phosphate receptor 1 (Homo sapiens), P21453;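 active = activation above a cutoff set at the mean activation of all tested compounds plus 3 SD, cut at about 54% in these data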;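 also: forskolin at 4 µM as EC80 and the EC20 agonist is SEW2871; 100% = SEW2871 at its EC100 plus forskolin at EC80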
# S1P3 agonist – human S1P3 receptor agonists, primary screen, cell-based, primary and confirmation, NFAT-BLA reporter. Sphingosine 1-phosphate receptor 3 (Homo sapiens), Q99500. S1P3 NFAT-BLA reporter cells, agonism, FRET ratio; relative to 1 µM S1P, basal subtracted. activation, % at 4.5 µM. actives 0.1% (n = 60,000). AID 373, 2006;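 active = activation above the screen-wide mean plus 3 SD, cut at about 4.5% in these data, passing the limit was not always enough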
# Target sequence (Q99500 whole entry, looked up): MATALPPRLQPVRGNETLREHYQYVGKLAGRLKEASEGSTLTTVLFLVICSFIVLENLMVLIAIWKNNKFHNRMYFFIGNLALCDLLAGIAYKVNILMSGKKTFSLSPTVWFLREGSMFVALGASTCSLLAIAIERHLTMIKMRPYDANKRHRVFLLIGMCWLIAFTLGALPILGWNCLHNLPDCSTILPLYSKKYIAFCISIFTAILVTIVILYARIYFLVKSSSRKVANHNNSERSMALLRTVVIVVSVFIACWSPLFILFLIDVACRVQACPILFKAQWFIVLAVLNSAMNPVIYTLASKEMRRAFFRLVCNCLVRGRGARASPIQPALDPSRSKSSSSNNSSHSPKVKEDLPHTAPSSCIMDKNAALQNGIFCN
#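 Assay system: CHO cells stably expressing human S1P3, Gα16 and NFAT-β-lactamase reporter. Timing: overnight plating, 4 h compound 37 °C, 2 h substrate RT. Signal: β-lactamase FRET emission ratio 460/535 nm. Measure: percent activation versus median 1 µM S1P response, basal-subtracted, per plate. Repeats: primary screen single test, confirmation screen in triplicate.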
# 5HT1E antag – 5-HT1E receptor antagonists, primary screen, cell-based, HTS. 5-hydroxytryptamine receptor 1E (Homo sapiens), P28566. CHO 5-HT1E Ga15 NFAT-bla reporter, FRET, antagonist. inhibition, % at 6 µM. actives 0.99% (n = 65,000);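 active = inhibition above a set limit, the mean inhibition across every tested compound plus 3 SD, cut at about 29% in these data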;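 also: signal is the 460 over 535 nm emission ratio of beta-lactamase substrate; 0% = agonist plus DMSO wells and 100% = wells without agonist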
# * hit, by the source's call; · = no result given. In the library only some 2.9% were active in any assay of this set; here they are far more common.
SMILES,5HT1a antag,HTR1E agonist,5HT1a ag,S1P1 ag-PAM,S1P3 agonist,5HT1E antag
Cn1c(O)c(C=NCCN2CCN(C(=O)c3ccccc3)CC2)c(=O)n(C)c1=O,-11,1,-3,-2,-1,-4
CN1CCc2c(c(N3CCCCC3)nc3n[nH]c(N)c23)C1,·,0,-2,-14,-1,-1
CCCNc1oc(-c2cccc3ccccc23)nc1C#N,-13,6,58*,-26,2,8
CCCCCn1c(=O)c(C(=O)Nc2ccncc2)c(O)c2ccccc21,-12,-1,0,-4,1,2
CCOc1ccc(Br)c(C2(O)CC(C)N(C)CC2C)c1 (stereo unspecified),-6,0,-2,-4,0,3
O=C1N(CN2CCOCC2)c2ccccc2C1(O)c1c[nH]c2ccccc12 (stereo unspecified),6,0,0,-18,0,8
CC(C)N1CC=C(c2c[nH]c3ccccc23)CC1,14,46*,23*,-5,-1,-1
CCCS(=O)(=O)N1CCCC(C(=O)N2CCC3(CC2)OCCO3)C1 (stereo unspecified),-4,0,-1,-8,-1,-4
CCOc1cccc(C2NCc3ccccc3-n3cccc32)c1O (stereo unspecified),1,15*,0,9,0,-4
Cc1ccc(CN2CCN(C)CC2)c(C)c1,-16,9.8*,-3,-4,-1,-1
COc1ccc(CCNC(=O)c2c(N)n(CCN3CCOCC3)c3nc4ccccc4nc23)cc1,-34,5,11,-40,2,-2
Nc1c(C(=O)NCCc2ccccc2)c2nc3ccccc3nc2n1CCN1CCOCC1,-33,3,16,-116,7.7*,-3
CCCCOCCCn1c(N)c(C(=O)OC(C)COC)c2nc3ccccc3nc21 (stereo unspecified),·,10*,5,-4,-2,14
NCCc1c[nH]c2ccc(F)cc12,3,82*,43*,-30,0,-6
CCN1CCN(Cc2ccc(C)cc2C)CC1,-7,4,-1,-27,-2,-3
CC(=NCc1ccc(F)cc1)c1c(O)n(C)c(=O)n(C)c1=O,26,-1,0,27,-2,27
Cn1c(O)c(C=NCCOc2ccc(Cl)cc2)c(=O)n(C)c1=O,-19,1,0,-38,-1,30*
Cn1ncnc2c(=O)n(C)c(=O)nc1-2,85*,4,7,130*,-2,101*
CN(C)CCOC(=O)c1cn(Cc2ccccc2)c2ccccc12,·,59*,2,1,-3,16
CCC(=NCc1ccc2c(c1)OCO2)c1c(O)n(C2CCCCC2)c(=O)[nH]c1=O,1,0,0,90,-1,17
CCOc1cc(C2NCc3ccccc3-n3cccc32)ccc1O (stereo unspecified),20,0,0,67,0,-10
CCC(C)NC(=O)c1c(N)n(Cc2ccc3c(c2)OCO3)c2nc3ccccc3nc12 (stereo unspecified),-172,30*,122*,-460,31*,-39
CC(=O)OC1N=C(c2ccccc2)c2ccccc2NC1=O (stereo unspecified),·,0,1,2,-5,5
CC(C)CCNC(=O)c1c(N)n(CC2CCCO2)c2nc3ccccc3nc12 (stereo unspecified),-18,9.7*,35*,·,·,-2
C=CCOC(=O)COc1cc(C)cc2oc(=O)c3c(c12)CCC3,2,0,-1,-14,-1,-3
SMILES,5HT1a antag,HTR1E agonist,5HT1a ag,S1P1 ag-PAM,S1P3 agonist,5HT1E antag
C1=C(c2c[nH]c3ccccc23)CCNC1,16,92*,5,8,0,-13
CCC(C)NC(=O)c1c(N)n(CC2CCCO2)c2nc3ccccc3nc12 (stereo unspecified),-7,8,26*,-83,2,0
COc1ccc(C(=O)C(C)(C)NO)cc1,-3,8.8*,-1,-8,2,11
CNCCc1c[nH]c2ccccc12,·,104*,28*,16,-2,-17
CCOc1cc(-c2nc3c(C)cccn3c2NCC2CCCO2)ccc1O (stereo unspecified),6,0,0,4,0,11
CCCCCCn1c(=O)c(C(=O)Nc2c(C)n(C)n(-c3ccccc3)c2=O)c(O)c2ccccc21,-20,0,84*,-8,0,-4
Cc1cc(OC(=O)c2ccco2)c2c3c(c(=O)oc2c1)CCC3,-6,0,-1,-8,-1,32*
O=C(O)Cn1cc(C(=O)c2ccccc2)c2ccccc21,-4,0,-2,-6,0,-3
Cc1ccnc(-n2c(-c3ccco3)nc3ccccc3c2=O)c1,-1,0,0,13,-1,2
c1ccc2c3c([nH]c2c1)CNCC3,·,0,0,-3,-3,-10
Cc1ccc(C)c(NC(=O)CSc2nnc([C@@H](N)Cc3c[nH]c4ccccc34)o2)c1,-13,0,-2,-11,0,7
